Most compounds without a hit are left out; they make up all but 5.3% or so of the library.
CSC inhib: cancer stem cell viability inhibitors, primary screen, luminescence | cancer stem cell-like cells viability | inhibition, % at 7.5 µM | 300,000 tested, 1.1% active; in the data active means inhibition above about 75%; inconclusive means no clear call, values can overlap the other calls; tested in HMLE shEcad cells
Calb FLC: C. albicans growth inhibition with fluconazole, primary screen, CaCi-2 strain, Alamar Blue fluorescence; C. albicans CaCi-2 (fluconazole-resistant clinical isolate) + fluconazole, 48 h; growth inhibition, % (no concentration beside the values); 300,000 tested, 0.57% active;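 active means growth inhibition above about 58% in most replicates, limit read from the data, passing the limit was not always enough; inconclusive means exactly half the replicates above a set limit; inactive means most replicates below a set limit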;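 further: all wells also contain fluconazole at 8 µg/ml as a sub-toxic cotreatment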
T cruzi repl: inhibitors of intracellular T. cruzi growth, primary screen, luminescence, NIH3T3 host cells; T. cruzi beta-gal in NIH3T3, 90 h; inhibition, % (no concentration beside the values); 300,000 tested, 1.4% active; AID 1885, 2009;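 active means mean inhibition across valid replicates above about 55%, limit read from the data; inconclusive means mean below that limit but half or more replicates reach it; inactive means mean below it, under half of replicates reach it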;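 further: signal also drops with host cell toxicity which is not excluded here; higher percent means less beta-gal luminescence so fewer parasites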
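Read-out: Parasite load inhibition, % | Test system: Mouse NIH/3T3 fibroblasts infected with β-gal-expressing T. cruzi Tulahuen C4 | Amount: 5,000 cells/well | Medium: DMEM, 2% fetal bovine serum | Signal: GalScreen β-gal luminescence, detergent lysis, 60 min | Timing: 3 h attach, ≥90 h co-culture | Also added: Tulahuen C4 trypomastigotes, 5000/well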
Beta cell apopt: inhibitors of cytokine-induced beta cell apoptosis, primary screen, luminescence; INS-1E cytokine-induced death, ATP luminescence, 48 h; percent of positive-control rescue, neutral wells zero; protection from apoptosis, % (no concentration beside the values); 300,000 tested, 0.8% active; AID 435005, 2010;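 active means Every replicate reaches about 75%, or at least half do and their mean reaches it too, limit read from the data; inconclusive means At least half of replicates reach the limit but their mean does not; inactive means Under half of replicates reach the limit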;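 further: higher means more ATP so stronger rescue from cytokine killing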
NLRP3 yeast inh: NALP3 inflammasome inhibitors in reconstituted yeast, primary screen, luminescence, uHTS. AID 2825, 2010. Yeast reconstituted NLRP3/ASC/caspase-1, beta-gal luminescence, 24 h. 330,000 tested, 0.39% active. inhibition, % at 10 µM;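 active means inhibition of 50% or more; inactive means inhibition below 50%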
Mdm2-MdmX inh: inhibitors of human Mdm2-MdmX association, primary screen, cell-based, luminescence, split luciferase, SaOS-2, uHTS; Protein Mdm4 (Homo sapiens) + E3 ubiquitin-protein ligase Mdm2 (Homo sapiens), …; SaOS-2 split-luciferase Mdm2/MdmX complementation; inhibition, % at 8 µM; 330,000 tested, 3% active; AID 485346, 2010;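 active means inhibition of at least 50% at 8 µM in the primary screen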
Target sequence (O15151 whole entry, looked up): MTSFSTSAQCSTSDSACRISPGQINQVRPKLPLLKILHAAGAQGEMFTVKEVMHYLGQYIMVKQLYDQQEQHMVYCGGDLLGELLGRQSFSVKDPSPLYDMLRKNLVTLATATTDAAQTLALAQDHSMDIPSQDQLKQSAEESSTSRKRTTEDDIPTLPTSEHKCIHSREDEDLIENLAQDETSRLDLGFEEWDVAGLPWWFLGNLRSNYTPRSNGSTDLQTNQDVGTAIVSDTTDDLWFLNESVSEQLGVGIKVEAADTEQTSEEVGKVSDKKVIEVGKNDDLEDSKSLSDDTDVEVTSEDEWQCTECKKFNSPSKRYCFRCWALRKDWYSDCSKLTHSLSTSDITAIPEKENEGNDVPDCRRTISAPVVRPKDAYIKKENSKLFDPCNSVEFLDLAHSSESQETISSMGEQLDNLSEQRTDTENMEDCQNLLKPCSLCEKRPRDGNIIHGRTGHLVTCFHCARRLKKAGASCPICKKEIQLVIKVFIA
Target sequence (Q00987 whole entry, looked up): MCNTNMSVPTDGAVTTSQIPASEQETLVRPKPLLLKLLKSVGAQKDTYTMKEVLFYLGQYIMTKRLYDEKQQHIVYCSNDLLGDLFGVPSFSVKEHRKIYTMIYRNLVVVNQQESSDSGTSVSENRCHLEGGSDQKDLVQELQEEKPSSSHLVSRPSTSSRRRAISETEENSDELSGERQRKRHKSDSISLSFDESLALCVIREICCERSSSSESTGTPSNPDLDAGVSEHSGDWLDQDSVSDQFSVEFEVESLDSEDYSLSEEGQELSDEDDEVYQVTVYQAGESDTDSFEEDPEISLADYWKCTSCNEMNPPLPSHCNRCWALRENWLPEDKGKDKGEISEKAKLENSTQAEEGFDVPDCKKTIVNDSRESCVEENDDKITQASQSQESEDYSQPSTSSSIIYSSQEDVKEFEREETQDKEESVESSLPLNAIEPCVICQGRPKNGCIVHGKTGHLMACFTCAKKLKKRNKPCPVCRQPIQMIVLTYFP
Mdm2 MdmX conf: Mdm2-MdmX complex disruptors, retested hits, confirmation, luminescence, single concentration; shares compounds with Mdm2-MdmX inh; Mdm2-MdmX binding, luminescent assay; inhibition, % at 8 µM; 10,000 tested, 55% active; in the data active means inhibition above about 40%
Full FLuc ctr: full-length luciferase signal inhibition, confirmation, counter-screen for Mdm2/MdmX interaction inhibitor project, cell-based, single concentration, SaOS-2; shares compounds with Mdm2-MdmX inh; SaOS-2 full-length luciferase counterscreen, luminescence; inhibition, % at 8 µM; 6,200 tested, 77% active; AID 504607, 2011;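 active means mean inhibition at 8 µM reaching about 37%, which flags the compound as non-specific, limit read from the data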;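 further: p53-null SaOS-2 cells with luciferase driven by a doxycycline-inducible promoter; compound on cells about two nights before reading with doxycycline added after day one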
Of the large screens only hits and unclear results are named; the others gave an inactive call (follow-up assays come after a bar, where shown).

c1ccc([C@H]2CNCCN2CCc2cccc3ccccc23)cc1	Mdm2-MdmX inh 57.1 (no result: Calb FLC, T cruzi repl) | Mdm2 MdmX conf inactive
CC1CC(C)CN(CCOc2cccc(Cl)c2Cl)C1 (centres undefined)	none
CC(=O)c1c(C)[nH]c(C(=O)Nc2cccc(S(=O)(=O)N3CCCC3)c2)c1C	Mdm2-MdmX inh 69.7 (no result: Calb FLC, T cruzi repl) | Mdm2 MdmX conf inactive
COc1ccc(-c2cc3cccc(OC)c3oc2=O)cc1	none
COC(=O)c1ccc(C(=O)Nc2ccc3nc(-c4cccnc4)[nH]c3c2)cc1	none (no result: Beta cell apopt)
CC(=O)COc1ccc2c(-c3cccc([N+](=O)[O-])c3)cc(=O)oc2c1	none
COc1ccc(NC(=O)CSc2nc3c([nH]c4ccccc43)c(=O)n2C)c(OC)c1	Mdm2-MdmX inh 59.7 | Mdm2 MdmX conf inactive
O=C(Nc1ccc(F)cc1)c1sccc1SCc1cccc(C(F)(F)F)c1	T cruzi repl inconclusive
C#CCOCCOCCOCCNc1nc(N2CCN(C(=O)CCCCCCCCCCNC(=O)[C@H](CCCCN)n3cc(CCCC(=O)O)nn3)CC2)nc(N2CCN(C(=O)CCCCCCCCCCNC(=O)[C@H](CCCN=C(N)N)n3cc(C[C@@H](C)CC)nn3)CC2)n1	none
CC(=O)n1cc(N(C(=O)CCl)c2ccccc2)c2ccccc21	Mdm2-MdmX inh 97 | Mdm2 MdmX conf 100 | Full FLuc ctr 51
O=C1CCC(=O)N1c1cccc(-c2nc3ccccc3o2)c1	none
CC1(C)Cc2c(sc(/N=C/N3CCCCC3)c2C#N)C(C)(C)N1	none (no result: CSC inhib, Beta cell apopt)
S=C(Nc1ccc(Oc2ccccc2)cc1)NC1CCCC1	none (no result: Beta cell apopt)
N#Cc1c(N)nc(Sc2ccc(Cl)cc2)c(C#N)c1-c1ccccc1Cl	Mdm2-MdmX inh 80 | Mdm2 MdmX conf 48 | Full FLuc ctr 51
Cc1ccccc1C(=O)NC(CC(C)C)C(=O)Nc1cccc(S(=O)(=O)N(C)C)c1 (centres undefined)	none
CC1CCN(CCc2nc3cc(NC(=O)COc4ccc(Cl)cc4)ccc3n2C)CC1	Mdm2-MdmX inh 57 (no result: Beta cell apopt) | Mdm2 MdmX conf inactive
CCc1cccc(CC)c1NC(=O)Cn1c(-c2ccc(F)cc2)noc1=O	none
Cc1cccc(Nc2nc(N3CCOCC3)nc(N3CCOCC3)n2)c1	T cruzi repl 56, Mdm2-MdmX inh 51 | Mdm2 MdmX conf inactive
Cc1ccccc1CC1(CO)CCCN(Cc2ccc(C#CC(C)(C)O)cc2)C1 (centres undefined)	none
OCCN1CCN(CC/C=C2/c3ccccc3Sc3ccc(Cl)cc32)CC1	Mdm2-MdmX inh 60.8 (no result: Calb FLC, T cruzi repl) | Mdm2 MdmX conf inactive
Cn1c(=O)[nH]c(=O)c2c1nc(CN1CCN(c3cccc(Cl)c3)CC1)n2Cc1ccccc1Cl	Mdm2-MdmX inh 73 (no result: Beta cell apopt) | Mdm2 MdmX conf 51 | Full FLuc ctr 59
CCn1c(=O)c(C(=O)NNC(=O)c2ccccc2)c(O)c2ccccc21	none | Mdm2 MdmX conf 43 | Full FLuc ctr 54
Cc1cc(-c2nnc3n2N=C(c2ccccc2)CS3)n[nH]1	none
COc1ccc(NC(=O)CCc2nnc3ccc(N4CCC(C)CC4)nn23)cc1	none
CSc1nc(C)cc(OCC(=O)N/N=C/c2ccccc2O)n1	CSC inhib 89.4, Mdm2-MdmX inh 57.9 | Mdm2 MdmX conf 64.3 | Full FLuc ctr 39.3
Nc1nc2ccccc2n1/N=C/c1ccc([N+](=O)[O-])s1	Calb FLC inconclusive, Beta cell apopt 108, Mdm2-MdmX inh 56 | Mdm2 MdmX conf 47 | Full FLuc ctr 48
COc1cccc(N2CCN(C(=O)c3ccc4ccccc4c3)CC2)c1	none (no result: CSC inhib, Calb FLC, T cruzi repl, Beta cell apopt)
CC12CC(c3ccccc3O1)N(C(=O)c1ccco1)C(=O)N2c1ccccc1 (centres undefined)	none
Cc1ccccc1S(=O)(=O)Cc1ccc(C(=O)NCCCN2CCN(C)CC2)o1	none
Cc1cccc(Cn2c(O)c(N=NC(=S)Nc3ccccc3F)c3ccccc32)c1	Calb FLC 113.8, T cruzi repl 60.2, Mdm2-MdmX inh 62.7 | Mdm2 MdmX conf 41.9 | Full FLuc ctr 54.4
Cn1cc([N+](=O)[O-])c(C(=O)Nc2nc(-c3ccc(Cl)cc3)cs2)n1	CSC inhib 103, Mdm2-MdmX inh 94 (no result: Beta cell apopt) | Mdm2 MdmX conf 90 | Full FLuc ctr 44
Cc1ccc(-c2nc(NCCCO)c3ccccc3n2)cc1	none
Cc1cccc(C(=O)NC2CCN(S(=O)(=O)c3ccccc3F)CC2)c1	none
COc1ccccc1CN(C)C(=O)c1cc(-c2cc(OC)c(OC)c(OC)c2)nc2ccccc12	Mdm2-MdmX inh 78 | Mdm2 MdmX conf 77 | Full FLuc ctr 50
CCCCn1c(CCc2ccccc2)nc2cc3[nH]c(=O)c(C(C)C)nc3cc21	Mdm2-MdmX inh 51 | Mdm2 MdmX conf inactive
CCN1CCCC1CNC(=O)c1ccc2c(c1)N(Cc1ccccc1F)C(=O)c1ccccc1S2(=O)=O (centres undefined)	none (no result: CSC inhib, Beta cell apopt)
O=C(Cn1nnc(-c2ccc(Cl)cc2)n1)NC1CCN(Cc2ccccc2)CC1	T cruzi repl inconclusive
COc1ccc(Cn2cccc(NC(=O)Nc3cccc(C#N)c3)c2=O)cc1	Mdm2-MdmX inh 67 | Mdm2 MdmX conf inactive
O=C(Nc1nc2ccccc2n1CCN1CCOCC1)c1cn(-c2ccccc2)nc1-c1ccccc1	T cruzi repl 66, Mdm2-MdmX inh 51 | Mdm2 MdmX conf inactive
CCCCNC(=O)C1CCN(Cc2ccc(OCc3ccccc3)c(OC)c2)CC1	none
COc1cc(/C=N/Nc2nc(N3CCCCC3)nc(N3CCCCC3)n2)ccc1OC(=O)c1ccco1	none
Nc1cccc(C(=O)N/N=C/c2ccsc2)c1	none
Cc1cccc(C(=O)Nc2nnc(-c3ccncc3)o2)c1	none
CCN1CCCC1CNC(=O)c1ccc2c(c1)NC(=O)/C(=C\c1ccc(C)cc1)S2 (centres undefined)	Mdm2-MdmX inh 97 | Mdm2 MdmX conf inactive | Full FLuc ctr 69
CSc1ccccc1NC(=O)CSCc1ccc(C)cc1	none

Assay outcomes deposited in PubChem BioAssay by several laboratories.
